# Measurements pooled from the literature.
# Compare with care: the assays were run in different laboratories.
# Target: Citron Rho-interacting kinase (CIT, Homo sapiens, UniProt O14578)
SMILES,effect on,action,method,tested at,measurement,result
CO[C@@H]1[C@H](N(C)C(=O)c2ccccc2)C[C@H]2O[C@]1(C)n1c3ccccc3c3c4c(c5c6ccccc6n2c5c31)C(=O)NC4,enzyme activity,inhibitor,,1 µM,inhibition,0%
Cc1ccc(NC(=O)c2ccnc(C(F)(F)F)c2)cc1-c1cc(OCCO)nc(N2CCOCC2)c1,binding,,competition with immobilised ligand,1 µM,remaining binding,96%
CC#CC(=O)N1CCC[C@H]1c1nc(-c2ccc(C(=O)Nc3ccccn3)cc2)c2c(N)nccn12,enzyme activity,inhibitor,,1 µM,inhibition,1%
C1=C/COCc2cc(ccc2OCCN2CCCC2)Nc2nccc(n2)-c2cccc(c2)COC/1,cell-free assay,,,0.1 µM,remaining signal,72%
COc1ccc2oc(-c3ccc4nc(N)oc4c3)c/c(=N\c3ccccc3NC(=O)CCN)c2c1,binding,,,1 µM,remaining binding,92%
CN1CCN(C(=O)c2ccc(NC(=O)Nc3ccc(N(C)c4ccnc(Nc5ccc(CS(C)(=O)=O)cc5)n4)cc3)cc2)CC1,binding,,competition with immobilised ligand,1 µM,remaining binding,79%
CC(C)S(=O)(=O)c1ccc2nccc(Nc3ccc4sc(C5CCCC5)nc4c3)c2c1,enzyme activity,inhibitor,,1 µM,activity vs control,113%
CCCCC(=O)Nc1ccc(-c2ccc3ncn(CCC)c(=O)c3c2)cn1,binding,,competition with immobilised ligand,0.5 µM,remaining binding,83%
